Laboratory results taken from ChEMBL document CHEMBL4007509, “Structural Optimizations of Thieno[3,2-b]pyrrole Derivatives for the Development of Metabolically Stable Inhibitors of Chikungunya Virus” (J Med Chem, 2017).

Experiments:
[1] = Selectivity index, ratio of CC50 for HEK293T cells to EC50 for full length Gaussia princeps Gluc-tagged Chikungunya virus IMT; assay type: toxicity; details: human, read-out: Ratio CC50/EC50
Chikungunya virus [2] = assay: Antiviral activity against full length Gaussia princeps Gluc-tagged Chikungunya virus IMT infected in HEK293T cells assessed as reduction in virus infection after 24 hrs by Gaussia luciferase reporter gene assay; assay type: functional, cell-based; details: HEK-293T
[3] = Cytotoxicity against HEK293T cells assessed as reduction in cell viability after 24 hrs by CellTiter-Glo luminescent assay; assay type: cell-based, HEK-293T; details: human
How it was run: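 HEK 293T cell viability was measured by CellTiter-Glo luminescence after 24 h exposure to serial dilutions. Data were normalized to untreated cells (100%) and reagent background (0%). CC50, the concentration reducing viability by 50%, came from a five-parameter asymmetric fit.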

Chikungunya virus [4] = assay: Antiviral activity against wild type Chikungunya virus IMT infected in HEK293T cells assessed as reduction in virus infection after 24 hrs by FITC immunofluorescence-based single cell quantification high content screening assay; assay type: functional; details: HEK-293T
[5] = Half life in human liver microsomes; assay type: ADME, microsome
How it was run: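 Compounds were incubated with human liver microsomes. Half-life = ln(2)/slope, where the slope is ln(% detected) plotted against time, using the mean of at least 3 independent experiments.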

[6] = Oral bioavailability in C57BL/6 mouse at 10 mg/kg; assay type: ADME, organism-based; details: in vivo
How it was run: (§1)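 Male C57BL/6 mice received a single 3 mg/kg iv or 10 mg/kg po dose of a solution in 5% DMSO, 70% PEG400 and 25% water. Results are terminal half-life (h), plasma clearance (mL min−1 kg−1), Vss (L/kg), Tmax (h), Cmax (ng/mL) and oral bioavailability. Values are mean ± SD of three mice.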

Chikungunya virus [7] = assay: Antiviral activity against Chikungunya virus IMT infected in HEK 293T cells assessed as reduction in viral load measured up to 24 hrs by qRT-PCR analysis; assay type: functional, cell-based
Chikungunya virus [8] = assay: Antiviral activity against Chikungunya virus IMT infected in HEK 293T cells assessed as reduction in viral load measured up to 24 hrs by qRT-PCR analysis relative to control; assay type: functional, cell-based
Chikungunya virus [9] = assay: Antiviral activity against Chikungunya virus IMT infected in HEK 293T cells assessed as reduction in viral load at 25 uM measured up to 24 hrs by qRT-PCR analysis relative to control; assay type: functional
[10] = Plasma concentration in C57BL/6 mouse at 10 mg/kg, po administered as single dose measured at 24 hrs by HPLC-MS/MS analysis; assay type: ADME, organism-based
How it was run: (§2)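 Male C57BL/6 mice received a single 3 mg/kg iv or 10 mg/kg po dose in 5% DMSO/70% PEG400/25% water. Plasma was sampled at set times over 24 h and analysed by HPLC-MS/MS, with a quantification limit of 0.5 ng/mL. Values are mean ± SD of three mice.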

[11] = Plasma clearance in C57BL/6 mouse at 3 mg/kg, iv; assay type: ADME, organism-based; how it was run: as §1
[12] = Cmax in C57BL/6 mouse at 10 mg/kg, po; assay type: ADME, organism-based; parameters: dose 10 mg/kg, route oral; details: in vivo; how it was run: as §1
[13] = Plasma concentration in C57BL/6 mouse at 3 mg/kg, iv administered as single dose measured at 24 hrs by HPLC-MS/MS analysis; assay type: ADME, organism-based; how it was run: as §2
Chikungunya virus [14] = assay: Antiviral activity against Chikungunya virus IMT infected in HEK 293T cells assessed as reduction in viral load at 5 uM measured up to 24 hrs by qRT-PCR analysis relative to control; assay type: functional
Chikungunya virus [15] = assay: Antiviral activity against Chikungunya virus IMT infected in HEK 293T cells assessed as reduction in viral load at 10 uM measured up to 24 hrs by qRT-PCR analysis relative to control; assay type: functional
[16] = Tmax in C57BL/6 mouse at 10 mg/kg, po; assay type: ADME, organism-based; details: in vivo; how it was run: as §1
[17] = Terminal half life in C57BL/6 mouse at 10 mg/kg, po; assay type: ADME, organism-based; details: in vivo, read-out: beta t1/2 (converted); how it was run: as §1
[18] = Plasma concentration in C57BL/6 mouse at 10 mg/kg, po administered as single dose measured within 1 hr post dose by HPLC-MS/MS analysis; assay type: ADME, organism-based; how it was run: as §2
[19] = Plasma concentration in C57BL/6 mouse at 3 mg/kg, iv administered as single dose measured within 1 hr post dose by HPLC-MS/MS analysis; assay type: ADME, organism-based; how it was run: as §2
[20] = Terminal half life in C57BL/6 mouse at 3 mg/kg, iv; assay type: ADME, organism-based; details: in vivo, read-out: beta t1/2 (converted); how it was run: as §1
Liver = assay: Intrinsic clearance in human liver microsomes; assay type: ADME, microsome
How it was run: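 Intrinsic clearance was measured in human liver microsome incubation and expressed in μL min−1 mg−1 microsomal protein.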

[21] = Volume of distribution in steady state in C57BL/6 mouse at 3 mg/kg, iv; assay type: ADME, organism-based; details: in vivo, read-out: Vdss; how it was run: as §1
[22] = Cytotoxicity against human BJ cells assessed as reduction in cell viability after 24 hrs by CellTiter-Glo luminescent assay; assay type: cell-based
How it was run: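 BJ human fibroblast viability was measured by CellTiter-Glo luminescence after 24 h exposure to serial dilutions. Data were normalized to untreated cells (100%) and reagent background (0%). CC50 came from a five-parameter asymmetric fit.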

Chikungunya virus [23] = assay: Antiviral activity against full length gluc-tagged Chikungunya virus 2013 Caribbean CNR20235 infected in HEK293T cells assessed as reduction in virus infection after 24 hrs by gaussia luciferase reporter gene assay; assay type: functional, cell-based; details: 2013 Caribbean CNR20235, HEK-293T
Chikungunya virus [24] = assay: Antiviral activity against full length gluc-tagged Chikungunya virus 2008 Singapore SGP11 infected in HEK293T cells assessed as reduction in virus infection after 24 hrs by gaussia luciferase reporter gene assay; assay type: functional, cell-based; details: 2008 Singapore SGP11, HEK-293T
Chikungunya virus [25] = assay: Antiviral activity against full length gluc-tagged Chikungunya virus IMT infected in human BJ cells assessed as reduction in virus infection after 24 hrs by gaussia luciferase reporter gene assay; assay type: functional, cell-based

SMILES | selectivity ratio [1] | EC50 (Chikungunya virus [2]) [µM] | CC50 at 24 h [3] [µM] | EC50 (Chikungunya virus [4]) [µM] | half-life [5] [min] | further results
CCCNC(=O)C1CCN(C(=O)c2cc3ncsc3n2Cc2ccc(OC)cc2)CC1 | 4.5 | 9.39 | 42.7 | 14 | 32.6 | 
CCCNC(=O)[C@@H]1C[C@H]2CCC[C@@H](C1)[C@@H]2NC(=O)c1cc2sc(Br)nc2n1Cc1ccc(OC)cc1 | > 14 | 7.23 | > 100 | 12.6 | 52 | bioavailability [6]: 39.1%; inhibition (Chikungunya virus [7]): Dose-dependent effect; Activity (Chikungunya virus [8]): Dose-dependent effect; fold change (FC) (Chikungunya virus [9]): <=5; concentration at 24 h [10]: < 0.5 ng/mL; clearance [11]: 5.68 mL/min/kg; Cmax [12]: 6700 ng/mL; concentration at 24 h [13]: < 0.5 ng/mL; fold change (FC) (Chikungunya virus [14]): <=5; fold change (FC) (Chikungunya virus [15]): <=5; Tmax [16]: 20 min; half-life [17]: 83.4 min; concentration at 1 h [18]: 17 µM; concentration at 1 h [19]: 17 µM; half-life [20]: 65.4 min; CLH (Liver): 26.7 µL/min; Vd [21]: 0.337 L/kg
NC(=O)c1ncn([C@@H]2O[C@H](CO)[C@@H](O)[C@H]2O)n1 [RIBAVIRIN] |  | 16.2 | > 100 |  |  | CC50 at 24 h [22]: > 100 µM; EC50 (Chikungunya virus [23]): 1.97 µM; EC50 (Chikungunya virus [24]): 1.89 µM; EC50 (Chikungunya virus [25]): 9.71 µM
CCCNC(=O)C1CC12CCN(C(=O)c1cc3sc(Br)nc3n1Cc1ccc(OC)cc1)CC2 (stereo not drawn) | 9.9 | 8.21 | 81.3 | > 25 | 4.97 | 
CCCNC(=O)C1CC12CCN(C(=O)c1cc3sc(-c4ccccc4)nc3n1Cc1ccc(OC)cc1)CC2 (stereo not drawn) | > 13 | 7.7 | > 100 | 14.1 | 41.8 | 
CCCNC(=O)C1CCN(C(=O)c2cc3oc(Br)cc3n2Cc2ccc(OC)cc2)CC1 | 11 | 1.93 | 21.9 | 1.86 | 9.5 | 
CCCNC(=O)C1CCN(C(=O)c2cc3ccccc3n2Cc2ccc(OC)cc2)CC1 | 3.3 | 7.86 | 26 | 8.26 | 2.66 | 
CCCNC(=O)C1CCN(C(=O)c2cc3scnc3n2Cc2ccc(OC)cc2)CC1 | 4.2 | 4.56 | 19.1 | 4.72 | 27.7 | 
CCCNC(=O)[C@H]1[C@@H]2CCC[C@H]1CN(C(=O)c1cc3sc(Br)cc3n1Cc1ccc(OC)cc1)C2 | > 14 | 6.98 | > 100 | 14.8 | 3.62 | 
CCCNC(=O)C1CC12CCN(C(=O)c1cc3sc(Br)cc3n1Cc1ccc(OC)cc1)CC2 (stereo not drawn) | > 11 | 9.35 | > 100 | 15.7 | 5.83 | 
[2H]C([2H])([2H])C([2H])(NC(=O)C1CCN(C(=O)c2cc3sc(Br)cc3n2Cc2ccc(OC)cc2)CC1)C([2H])([2H])[2H] | > 65 | 1.55 | > 100 | 1.63 | 5.33 | 
